Assay results as given in ChEMBL document CHEMBL4359823, “Switching on the activity of 1,5-diaryl-pyrrole derivatives against drug-resistant ESKAPE bacteria: Structure-activity relationships and mode of action studies” (Eur J Med Chem, 2019).
≈ marks a conversion by molar mass, not a printed value. Calls of active or inactive are those of the source. The calls are words filed in the database; no cut-off is given here.

Columns and labels:
Enterococcus faecalis [1] = experiment: Antibacterial activity against vancomycin resistant Enterococcus faecalis NCTC12201 measured after overnight incubation by microbroth dilution method; assay type: functional
Method in brief: (§1)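 Microbroth dilution: DMSO stocks diluted in water, 2-fold series. Overnight TSB cultures back-diluted to OD 0.01 and mixed 1:1 with compound. Incubated overnight at 37 °C; MIC taken as lowest concentration without visible growth (<0.1 OD600). Run in duplicate; matching DMSO levels checked for effect on growth.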

Staphylococcus aureus [2] = experiment: Antibacterial activity against methicillin sensitive Staphylococcus aureus NCTC 6571 measured after overnight incubation by microbroth dilution method; assay type: functional; method in brief: as §1
Staphylococcus aureus [3] = experiment: Antibacterial activity against methicillin resistant Staphylococcus aureus NCTC13616 measured after overnight incubation by microbroth dilution method; assay type: functional; method in brief: as §1
Staphylococcus aureus [4] = experiment: Antibacterial activity against methicillin resistant Staphylococcus aureus NCTC13277 measured after overnight incubation by microbroth dilution method; assay type: functional; method in brief: as §1
Enterococcus faecalis [5] = experiment: Antibacterial activity against vancomycin sensitive Enterococcus faecalis NCTC775 measured after overnight incubation by microbroth dilution method; assay type: functional; method in brief: as §1
Klebsiella pneumoniae [6] = experiment: Antibacterial activity against Klebsiella pneumoniae NCTC13368 measured after overnight incubation by microbroth dilution method; assay type: functional
Method in brief: (§2)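 Microbroth dilution MIC. Compound DMSO stocks were diluted in water as a 2-fold series. Overnight TSB cultures were back-diluted to OD 0.01 and mixed 1:1 with compound. Plates were incubated overnight at 37 °C. MIC was the lowest concentration without visible growth (<0.1 OD600), run in duplicate.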

Klebsiella pneumoniae [7] = experiment: Antibacterial activity against Klebsiella pneumoniae M6 measured after overnight incubation by microbroth dilution method; assay type: functional; method in brief: as §2
Acinetobacter baumannii [8] = experiment: Antibacterial activity against Acinetobacter baumannii AYE measured after overnight incubation by microbroth dilution method; assay type: functional; method in brief: as §2
Acinetobacter baumannii [9] = experiment: Antibacterial activity against Acinetobacter baumannii ATCC 17978 measured after overnight incubation by microbroth dilution method; assay type: functional; method in brief: as §2
Pseudomonas aeruginosa [10] = experiment: Antibacterial activity against Pseudomonas aeruginosa PAO1 measured after overnight incubation by microbroth dilution method; assay type: functional; method in brief: as §2
Pseudomonas aeruginosa [11] = experiment: Antibacterial activity against Pseudomonas aeruginosa NCTC13437 measured after overnight incubation by microbroth dilution method; assay type: functional; method in brief: as §2
Escherichia coli [12] = experiment: Antibacterial activity against Escherichia coli NCTC12923 measured after overnight incubation by microbroth dilution method; assay type: functional; method in brief: as §2
Klebsiella pneumoniae [13] = experiment: Antibacterial activity against Klebsiella pneumoniae NCTC13368 measured after overnight incubation in presence of polymyxin B nonapeptide by microbroth dilution method; assay type: functional
Klebsiella pneumoniae [14] = experiment: Antibacterial activity against Klebsiella pneumoniae M6 measured after overnight incubation in presence of polymyxin B nonapeptide by microbroth dilution method; assay type: functional
Acinetobacter baumannii [15] = experiment: Antibacterial activity against Acinetobacter baumannii AYE measured after overnight incubation in presence of polymyxin B nonapeptide by microbroth dilution method; assay type: functional
Acinetobacter baumannii [16] = experiment: Antibacterial activity against Acinetobacter baumannii ATCC 17978 measured after overnight incubation in presence of polymyxin B nonapeptide by microbroth dilution method; assay type: functional
Pseudomonas aeruginosa [17] = experiment: Antibacterial activity against Pseudomonas aeruginosa PAO1 measured after overnight incubation in presence of polymyxin B nonapeptide by microbroth dilution method; assay type: functional
Pseudomonas aeruginosa [18] = experiment: Antibacterial activity against Pseudomonas aeruginosa NCTC13437 measured after overnight incubation in presence of polymyxin B nonapeptide by microbroth dilution method; assay type: functional
Escherichia coli [19] = experiment: Antibacterial activity against Escherichia coli NCTC12923 measured after overnight incubation in presence of polymyxin B nonapeptide by microbroth dilution method; assay type: functional
Enterococcus faecalis [20] = experiment: Antibacterial activity against vancomycin resistant Enterococcus faecalis NCTC12204 measured after overnight incubation by microbroth dilution method; assay type: functional; method in brief: as §1
[21] = Inhibition of Staphylococcus aureus DNA gyrase subunit A2B2 using relaxed pBR322 DNA as substrate measured after 30 mins in presence of ATP by ethidium bromide-based gel electrophoresis
Method in brief: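 Supercoiling assay with S. aureus wild-type or S84L gyrase and relaxed pBR322, with or without varying compound, at 37 °C for 30 min. The reaction was stopped with STEB and extracted with chloroform:isoamyl alcohol (24:1). The aqueous phase was run on a 1% agarose gel and the supercoiled band quantified. IC50 came from at least three independent replicates.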

Staphylococcus aureus [22] = experiment: Antibacterial activity against Staphylococcus aureus NCTC13616 assessed as generation of drug resistance at 2 times MIC measured after 48 hrs by agar-based microbroth dilution method; assay type: functional
Method in brief: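 Agar method: exponentially growing bacteria, in known numbers, plated on agar with doubling compound concentrations at and above the MIC; incubated 48 hours. Colonies growing above the MIC were picked and re-tested by microbroth MIC for raised resistance. Resistance frequency reported at 2xMIC.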

Topoisomerase IV = Topoisomerase IV (Staphylococcus aureus, UniProt P0C1S7+P0C1U9); experiment: Inhibition of Staphylococcus aureus topoisomerase-4 expressed in Escherichia coli assessed as relaxation of pBR322 substrate measured after 30 mins by agarose gel electrophoresis
Enterococcus faecium = experiment: Antibacterial activity against Enterococcus faecium NCTC12204 assessed as generation of drug resistance at 2 times MIC measured after 48 hrs by agar-based microbroth dilution method
HEK293 = experiment: Cytotoxicity again human HEK293 cells measured after 24 hrs by XTT assay; assay type: cell-based; conditions: HEK293, 24 h
Method in brief: (§3)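 Cells were grown in EMEM with glutamine, 10% FBS and non-essential amino acids at 37 °C, 10% CO2. Seeding was 1 x 10^5 cells/mL (HEK293) or 4 x 10^4 cells/mL (HeLa), then 24 h adherence. Doubling compound dilutions were applied for 24 h. XTT/PMS was added for 4 h in the dark, with absorbance read at 450 nm. Untreated cells were the 100% control and water-treated cells the 0% control; IC50 was fitted.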

HeLa = experiment: Cytotoxicity again human HeLa cells measured after 24 hrs by XTT assay; assay type: cell-based; method in brief: as §3
Klebsiella pneumoniae [23] = experiment: Antibacterial activity against Klebsiella pneumoniae NCTC13368 measured after overnight incubation in presence of phenylalanine arginine beta-naphthylamide by microbroth dilution method; assay type: functional; method in brief: as §2
Klebsiella pneumoniae [24] = experiment: Antibacterial activity against Klebsiella pneumoniae M6 measured after overnight incubation in presence of phenylalanine arginine beta-naphthylamide by microbroth dilution method; assay type: functional; method in brief: as §2
Acinetobacter baumannii [25] = experiment: Antibacterial activity against Acinetobacter baumannii AYE measured after overnight incubation in presence of phenylalanine arginine beta-naphthylamide by microbroth dilution method; assay type: functional; method in brief: as §2
Acinetobacter baumannii [26] = experiment: Antibacterial activity against Acinetobacter baumannii ATCC 17978 measured after overnight incubation in presence of phenylalanine arginine beta-naphthylamide by microbroth dilution method; assay type: functional; method in brief: as §2
Pseudomonas aeruginosa [27] = experiment: Antibacterial activity against Pseudomonas aeruginosa PAO1 measured after overnight incubation in presence of phenylalanine arginine beta-naphthylamide by microbroth dilution method; assay type: functional; method in brief: as §2
Pseudomonas aeruginosa [28] = experiment: Antibacterial activity against Pseudomonas aeruginosa NCTC13437 measured after overnight incubation in presence of phenylalanine arginine beta-naphthylamide by microbroth dilution method; assay type: functional; method in brief: as §2
Escherichia coli [29] = experiment: Antibacterial activity against Escherichia coli NCTC12923 measured after overnight incubation in presence of phenylalanine arginine beta-naphthylamide by microbroth dilution method; assay type: functional; method in brief: as §2
DNA gyrase = DNA gyrase (Staphylococcus aureus, UniProt P0A0K8+P20831, S84L); experiment: Inhibition of Staphylococcus aureus DNA gyrase S84L mutant; assay type: protein-complex assay
Enterococcus faecalis [30] = experiment: Bacteriostatic activity against vancomycin resistant Enterococcus feacalis NCTC12204 at 4 times MIC measured at 0 to 24 hrs by time kill assay
Staphylococcus aureus [31] = experiment: Bacteriostatic activity against methicillin resistant Staphylococcus aureus NCTC13616 at 4 times MIC measured at 0 to 24 hrs by time kill assay

Cc1c(CNCc2ccccc2)cc(-c2ccc(Cl)cc2)n1-c1ccc(Cl)cc1
MIC (Enterococcus faecalis [1]): 4 µg/mL (≈ 9.49 µM) | MIC (Staphylococcus aureus [2]): 8 µg/mL (≈ 19 µM) | MIC (Staphylococcus aureus [3]): 8 µg/mL (≈ 19 µM) | MIC (Staphylococcus aureus [4]): 4 µg/mL (≈ 9.49 µM) | MIC (Enterococcus faecalis [5]): 4 µg/mL (≈ 9.49 µM) | MIC (Klebsiella pneumoniae [6]): > 128 µg/mL | MIC (Klebsiella pneumoniae [7]): > 128 µg/mL | MIC (Acinetobacter baumannii [8]): > 128 µg/mL | MIC (Acinetobacter baumannii [9]): > 128 µg/mL | MIC (Pseudomonas aeruginosa [10]): > 128 µg/mL | MIC (Pseudomonas aeruginosa [11]): > 128 µg/mL | MIC (Escherichia coli [12]): > 128 µg/mL | MIC (Klebsiella pneumoniae [13]): > 128 µg/mL | MIC (Klebsiella pneumoniae [14]): 32 µg/mL | MIC (Acinetobacter baumannii [15]): 16 µg/mL | MIC (Acinetobacter baumannii [16]): 16 µg/mL | MIC (Pseudomonas aeruginosa [17]): > 128 µg/mL | MIC (Pseudomonas aeruginosa [18]): > 128 µg/mL | MIC (Escherichia coli [19]): > 128 µg/mL

C[C@H]1COc2c(N3CCN(C)CC3)c(F)cc3c(=O)c(C(=O)O)cn1c23.C[C@H]1COc2c(N3CCN(C)CC3)c(F)cc3c(=O)c(C(=O)O)cn1c23.O [LEVOFLOXACIN]
MIC (Enterococcus faecalis [20]): 0.5 µg/mL | MIC (Enterococcus faecalis [1]): 1 µg/mL | MIC (Staphylococcus aureus [2]): 0.12 µg/mL | MIC (Staphylococcus aureus [3]): 8 µg/mL | MIC (Staphylococcus aureus [4]): 8 µg/mL | MIC (Enterococcus faecalis [5]): 1 µg/mL | MIC (Klebsiella pneumoniae [7]): 0.12 µg/mL | MIC (Acinetobacter baumannii [9]): 0.12 µg/mL | MIC (Escherichia coli [12]): < 0.12 µg/mL | IC50 [21]: 8.71 µg/mL | Activity (Staphylococcus aureus [22]): 1.87e-05 | IC50 (Topoisomerase IV): 9.85 µM | Activity (Enterococcus faecium): 7.08e-06

Cc1c(CNC2CCC(NC(=N)N)CC2)cc(-c2ccc(Cl)cc2)n1-c1ccc(Cl)cc1 (stereo not drawn)
MIC (Enterococcus faecalis [20]): 4 µg/mL (≈ 8.5 µM) | MIC (Enterococcus faecalis [1]): 16 µg/mL (≈ 34 µM) | MIC (Staphylococcus aureus [2]): 2 µg/mL (≈ 4.25 µM) | MIC (Staphylococcus aureus [3]): 2 to 4 µg/mL (≈ 4.25 to 8.5 µM) | MIC (Staphylococcus aureus [4]): 4 µg/mL (≈ 8.5 µM) | MIC (Enterococcus faecalis [5]): 8 µg/mL (≈ 17 µM) | MIC (Klebsiella pneumoniae [6]): 128 µg/mL (≈ 272 µM) | MIC (Klebsiella pneumoniae [7]): 32 µg/mL (≈ 68 µM) | MIC (Acinetobacter baumannii [8]): 64 to 128 µg/mL (≈ 136 to 272 µM) | MIC (Acinetobacter baumannii [9]): 16 µg/mL (≈ 34 µM) | MIC (Pseudomonas aeruginosa [10]): 128 µg/mL (≈ 272 µM) | MIC (Pseudomonas aeruginosa [11]): 16 µg/mL (≈ 34 µM) | MIC (Escherichia coli [12]): 8 µg/mL (≈ 17 µM) | IC50 (HEK293): 11.7 to 18.9 µg/mL (≈ 24.8 to 40.2 µM) | IC50 (HeLa): 11.7 to 18.9 µg/mL (≈ 24.8 to 40.2 µM) | MIC (Klebsiella pneumoniae [13]): 128 µg/mL | MIC (Klebsiella pneumoniae [14]): 64 µg/mL | MIC (Acinetobacter baumannii [15]): 32 µg/mL | MIC (Acinetobacter baumannii [16]): 16 µg/mL | MIC (Pseudomonas aeruginosa [17]): 128 µg/mL | MIC (Pseudomonas aeruginosa [18]): 16 µg/mL | MIC (Escherichia coli [19]): 4 µg/mL | MIC (Klebsiella pneumoniae [23]): 128 µg/mL | MIC (Klebsiella pneumoniae [24]): 64 µg/mL | MIC (Acinetobacter baumannii [25]): 64 µg/mL | MIC (Acinetobacter baumannii [26]): 16 µg/mL | MIC (Pseudomonas aeruginosa [27]): 128 µg/mL | MIC (Pseudomonas aeruginosa [28]): 64 µg/mL | MIC (Escherichia coli [29]): 8 µg/mL | IC50 [21]: 7.48 µg/mL | IC50 (DNA gyrase): 15.4 µM | Activity (Staphylococcus aureus [22]): <7.6e-08 | Activity (Enterococcus faecalis [30]): Active | Activity (Staphylococcus aureus [31]): Active | IC50 (Topoisomerase IV): 61.2 µM | Activity (Enterococcus faecium): <9.4e-08
